The text below walks through data of ChEMBL document CHEMBL4513216, “Probing the Open Global Health Chemical Diversity Library for Multistage-Active Starting Points for Next-Generation Antimalarials” (ACS Infect Dis, 2020).

The nature of this series: Toxicity liver stage against HepG2, at 10uM. It counts as cell-based. More on the design: test concentration 10 uM, cell line HepG2-A16-CD81EGFP. The settings on record: human, HepG2-A16-CD81EGFP cells; read-out: INHIBITION
Summed up:
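Uninfected HepG2-A16-CD81EGFP cells, 3 × 10^3 per well, 1536-well, plated on prespotted compound at 10 μM final, parasite-free screening media added to match infected plates; puromycin 10 μM positive, DMSO 0.5% negative; run in parallel with 48 h PbLuc assay at 37 °C, 5% CO2; viability by CellTiter-Glo luminescence, normalized to controls.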
As to `O=C1NCCCCC1Sc1ccc(F)cc1F` (configuration not stated), the cytotoxicity at 10 µM was -8.01%.

For the molecule `COCc1cn(C[C@H]2C[C@@H]3CCN2C[C@@H]3C(=O)N2CCOCC2)nn1`, the cytotoxicity at 10 µM was determined as 4.45%.

Consider `Cc1cccc(OC2CCN(S(=O)(=O)Cc3cccc(F)c3)CC2)n1`, for which the cytotoxicity at 10 µM is -7.79%.

On to `COC1(CNS(=O)(=O)c2ccccc2Cl)CCSC1` (configuration not stated), for which the cytotoxicity at 10 µM was -7.48%.

Take `Cc1nc(N(C)C)nc(C)c1NC(=O)c1ccco1`: the cytotoxicity at 10 µM was 1.14%.

For the molecule `O=C(NCCCO)C1CC(=O)N(c2n[nH]c3cccc(F)c23)C1` (configuration not stated), the cytotoxicity at 10 µM is -1.07%.

Consider `CCS(=O)(=O)N1Cc2nccn2CC(Cn2nc(C)nc2C)C1` (configuration not stated), for which the cytotoxicity at 10 µM is -2.34%.

For the molecule `O=C(CCc1ccccc1)N1CCn2cc(Cn3cncn3)nc2C1`, the cytotoxicity at 10 µM was -0.881%.

As for `CC1CCCCN1C(=O)c1ccn(COc2ccc(F)cc2)n1` (configuration not stated), the cytotoxicity at 10 µM was 4.7%.

Take `CC(C)(C)NC(=O)N1CCN(Cc2cccnc2)CC1`: the cytotoxicity at 10 µM amounted to 10.3%.

On to `c1ccc2c(N3CCSCC3)cnnc2c1`, for which the cytotoxicity at 10 µM is -4.02%.

For `CCN1CCN(C(=O)COCc2nc(-c3ccncc3)no2)CC1`, the cytotoxicity at 10 µM is -8.72%.

On to `CCCC(=O)NCCc1nc2cc(-c3ccc(OC)cc3)ncn2n1`, for which the cytotoxicity at 10 µM was 5.26%.

In the case of `CCOCC(=O)N1C[C@@H](O)[C@H](N2CCN(c3ccccc3)CC2)C1`, the cytotoxicity at 10 µM stood at 7.43%.

In the case of `CCc1cc(O)n2nc(C3CCN(C(=O)c4ccccn4)CC3)cc2n1`, the cytotoxicity at 10 µM came out at 2.29%.

As for `Cc1c[nH]nc1C1CN(Cc2cnn(-c3ccccc3C(=O)O)c2)C1`, the cytotoxicity at 10 µM came out at 3.32%.

In the case of `CO[C@@H]1CC[C@@H](N(C)C(=O)c2cn3cc(C)ccc3n2)[C@H]1O`, the cytotoxicity at 10 µM was found to be 0.91%.

Consider `COCCN1CCCC(C)(c2cc(O)[nH]n2)C1` (configuration not stated), for which the cytotoxicity at 10 µM stood at 10.8%.

In the case of `Cc1nccc(C2CN(S(=O)(=O)N(C)C)C2)n1`, the cytotoxicity at 10 µM is -5.44%.

For `CNc1cc(C)nc(C2COCCN2CCc2ccccc2)n1` (configuration not stated), the cytotoxicity at 10 µM amounted to 2.52%.

Regarding `CNc1ncc(C(=O)N2CCOC(C(=O)NC3CCCC3)C2)cn1` (configuration not stated), the cytotoxicity at 10 µM stood at 12.2%.

Consider `Cc1ccc(N(C)[C@@H]2CC[C@@H]3CN(C(=O)Cc4cccs4)C[C@@H]32)nn1`, for which the cytotoxicity at 10 µM was -13.5%.

In the case of `CCCn1cc(C(=O)N2CCCC2(C)c2nc(C)cc(C)n2)cn1` (configuration not stated), the cytotoxicity at 10 µM amounted to 4.28%.

In the case of `c1cc(N2CCCC2c2cnccn2)ncn1` (configuration not stated), the cytotoxicity at 10 µM was -22.4%.

Regarding `Cc1nccn1-c1ccc(NS(=O)(=O)c2cnn(C(C)C)c2)cn1`, the cytotoxicity at 10 µM was -5.05%.

As to `O=C(c1ccncc1)N1CCCN(Cc2nnc(C3CC3)o2)CC1`, the cytotoxicity at 10 µM was found to be 1.91%.

With `CCC1CCCCCN1C(=O)c1coc(S(=O)(=O)N(C)C)c1` (configuration not stated), the cytotoxicity at 10 µM was 1.66%.

Consider `CC(C)(C)c1nnc(NCC(=O)N2CCc3sccc3C2)s1`, for which the cytotoxicity at 10 µM was 5.62%.

As for `COCCN(C(=O)c1ccc(OC)cc1)c1ccc(C#N)cc1`, the cytotoxicity at 10 µM was 7.81%.

Regarding `Cc1ccc(N2CCCN(C(=O)c3cc(CC(C)C)n[nH]3)CC2)nn1`, the cytotoxicity at 10 µM is -14.6%.

For the molecule `COCCC(=O)NCC(O)c1c(F)cccc1F` (configuration not stated), the cytotoxicity at 10 µM is -2.38%.

On to `Cc1cc(OCC(=O)NCc2ccc(F)cc2)nnc1C`, for which the cytotoxicity at 10 µM was -9.27%.

In the case of `O=C(OCc1cccs1)c1cccc(C(=O)N2CCCC2)n1`, the cytotoxicity at 10 µM is -1.11%.

As for `O=C(O)c1csc(S(=O)(=O)N2CCN(Cc3c(F)cccc3Cl)CC2)c1`, the cytotoxicity at 10 µM was -2.56%.

On to `CCc1ccc(CNC(=O)CCNS(=O)(=O)c2cn(C)c(C)n2)s1`, for which the cytotoxicity at 10 µM was found to be 6.13%.

Take `CNC(=O)CN1CCN(C(=O)Nc2ccc(C)s2)CC1`: the cytotoxicity at 10 µM was -13.3%.

In the case of `Cc1noc(C)c1CC(=O)N1CCCC(c2noc(C(C)C)n2)C1` (configuration not stated), the cytotoxicity at 10 µM was determined as 1.48%.

For `CCn1nc(C)c(CNC(=O)NCC(C)(O)c2ccco2)c1C` (configuration not stated), the cytotoxicity at 10 µM was -10.8%.

Consider `COC(=O)c1ccc(Cl)c(NS(=O)(=O)c2cn(C)cn2)c1`, for which the cytotoxicity at 10 µM turned out to be 11.9%.

On to `Cc1nn(C)c(Cl)c1C1CCCN1CC(=O)N1CCCCC1` (configuration not stated), for which the cytotoxicity at 10 µM came to 0.347%.

As for `Cc1cc(CN2CCN(C(=O)C(C(C)C)n3cncn3)CC2)no1` (configuration not stated), the cytotoxicity at 10 µM was -9.88%.

`CC(C)c1nc(CN2CCN(C(=O)CC3CCCCC3)CC2)no1`: the cytotoxicity at 10 µM was -0.95%.

Turning to `CCN(CC)C(=O)CCNC(=O)c1ccccc1N1CCOCC1`, the cytotoxicity at 10 µM is -0.768%.

Regarding `Cc1cccc(CNCCOc2ccc(S(C)(=O)=O)cc2)c1`, the cytotoxicity at 10 µM was -0.302%.

Take `CS(=O)(=O)NCC1CCCN(C(=O)c2ccc3c(c2)CCCC3)C1` (configuration not stated): the cytotoxicity at 10 µM was -3.54%.

For `OC(COc1ccc2c(c1)OCO2)CN1CC(n2cccn2)C1` (configuration not stated), the cytotoxicity at 10 µM was -6.17%.

Take `Cc1nnc2n1CCN(C(=O)CN1C(=O)CCOc3ccccc31)C2`: the cytotoxicity at 10 µM worked out at 4.48%.

On to `CCCN1CCC(C(=O)NCCN(CC)c2ccccc2C)CC1`, for which the cytotoxicity at 10 µM came out at 15.7%.

On to `Cc1cnn(CCC(=O)Nc2cccnc2N2CCC(CO)CC2)c1`, for which the cytotoxicity at 10 µM was -2%.

Take `O=C(NC1CCN(c2ncccn2)CC1)c1cccc(-n2ccnc2)c1`: the cytotoxicity at 10 µM is -1.17%.

With `CC(=O)c1ccc(OCC(=O)NC(C)CCc2ccco2)cc1` (configuration not stated), the cytotoxicity at 10 µM is -9.96%.

As for `Cc1cc(NC(=O)NCCc2ccsc2)n(C)n1`, the cytotoxicity at 10 µM was found to be 12.3%.

In the case of `CCOCC1c2c(ncn2C)CCN1C(=O)c1ccoc1` (configuration not stated), the cytotoxicity at 10 µM is -103%.

Consider `O=C(c1cocn1)N1CCC[C@]2(C[C@@H](OCC3CC3)CO2)C1`, for which the cytotoxicity at 10 µM was -76.4%.

As for `O=C(c1ccsc1)N1CC[C@@H](N2CCOCC2)[C@@H]1Cc1ccccc1`, the cytotoxicity at 10 µM was -71.8%.

Turning to `COc1ccccc1OC1CCN(c2ccncc2)CC1`, the cytotoxicity at 10 µM was found to be 3.33%.

For the molecule `COCCN(CCOC)C(=O)c1c[nH]nc1-c1cccc(F)c1`, the cytotoxicity at 10 µM is -0.25%.

Take `CCCN1CCC(N2CCN(c3cc(C)nc(C)c3)CC2)CC1`: the cytotoxicity at 10 µM was -11.2%.

For the molecule `CCc1cc(N2C[C@H](C3CC3)[C@@H](N)C2)nc(N2CCCC2)n1`, the cytotoxicity at 10 µM is 0.334%.

For the molecule `CC(C)CN(Cc1cnn(C)c1)C(=O)C1COc2ccccc2C1` (configuration not stated), the cytotoxicity at 10 µM was found to be 0.956%.

Regarding `CS(=O)(=O)N1CCC[C@H]1c1ncnn1-c1ccc2c(c1)OCO2`, the cytotoxicity at 10 µM is -12.8%.

With `CSc1cccc(CN2CCC(CCC(=O)NCCN(C)C)CC2)c1`, the cytotoxicity at 10 µM is -11.9%.

For `CC1(Cc2ccccn2)NCCc2[nH]cnc21` (configuration not stated), the cytotoxicity at 10 µM is -5.18%.

Turning to `CC(C)(O)c1cn(C2CCN(C(=O)CCC(F)(F)F)CC2)nn1`, the cytotoxicity at 10 µM amounted to 1.93%.

`CN(Cc1ccon1)c1nc(-c2ccccn2)nc2c1CCNCC2`: the cytotoxicity at 10 µM was -2.45%.

On to `COC(=O)C(C)(C)NC(=O)c1cc(COc2ccccc2OC)[nH]n1`, for which the cytotoxicity at 10 µM is -4.83%.

With `N#Cc1c(N)nc2c(c1C1CCOC1)CCc1cc(O)ccc1-2` (configuration not stated), the cytotoxicity at 10 µM came to 23.4%.

As to `COc1cccn(CC(=O)N2CCCC3(CCCO3)CC2)c1=O` (configuration not stated), the cytotoxicity at 10 µM was 0.955%.

On to `Cn1c(C(=O)N2CCc3[nH]cnc3C2C(=O)O)ccc1-c1ccccc1` (configuration not stated), for which the cytotoxicity at 10 µM was -0.392%.

Turning to `CCN(CC)C(=O)[C@@H]1C[C@H](N)CN1C(=O)c1cc2c([nH]c1=O)CCC2`, the cytotoxicity at 10 µM is -1.94%.

Turning to `Cc1cc(CN(C)CCC(O)c2ccccc2)nn1C` (configuration not stated), the cytotoxicity at 10 µM was -17.3%.

With `O=C(NCCc1ccncc1)c1ccc(S(=O)(=O)NC2CCC2)cc1`, the cytotoxicity at 10 µM is -7.54%.

Consider `O=C(c1c[nH]nc1-c1cccc(F)c1)N1CCNC(c2ccccc2)C1` (configuration not stated), for which the cytotoxicity at 10 µM is -3.68%.

Turning to `COc1ccc(C(=O)C2CCCN(Cc3ccncc3)C2)c(OC)c1` (configuration not stated), the cytotoxicity at 10 µM was -15.7%.

Regarding `CCCc1nc(C(C)(C)NC(=O)C2CC(=O)N(CCOC)C2)no1` (configuration not stated), the cytotoxicity at 10 µM was -8.12%.

As to `CN(Cc1nccn1C)C1CCN(CCc2ccccn2)CC1`, the cytotoxicity at 10 µM was -8.78%.

Consider `COc1ccnc(N2CCN(C(=O)COCC(F)(F)F)CC2)n1`, for which the cytotoxicity at 10 µM is -9.36%.

Consider `Cc1nc(C)n(CC2CCCCN2CC(=O)Nc2c(C)n[nH]c2C)n1` (configuration not stated), for which the cytotoxicity at 10 µM is -12.7%.

Regarding `CC(C(=O)NCc1ccnc(N2CCOCC2)c1)n1cccn1` (configuration not stated), the cytotoxicity at 10 µM is -6.28%.

With `CC1CN(CCOc2cccc(C#N)c2)CCN1Cc1nccn1C` (configuration not stated), the cytotoxicity at 10 µM was -2.81%.

Consider `Cc1nc2n(n1)CC(NCCC(=O)Nc1cc(C)on1)CC2` (configuration not stated), for which the cytotoxicity at 10 µM is -10.5%.

As for `CN(C)c1ncccc1CNS(=O)(=O)c1ccc(C(N)=O)cc1`, the cytotoxicity at 10 µM is -4.08%.

Consider `CC(C)(C)c1n[nH]c(C2CN(Cc3nnc(C4CC4)o3)CCO2)n1` (configuration not stated), for which the cytotoxicity at 10 µM was -6.55%.

For `Cc1cc(C)n(CC2CCCCN2C(=O)c2ccsc2)n1` (configuration not stated), the cytotoxicity at 10 µM is -10.3%.

`Cc1cnn(CC(C)NCc2csc(-c3ncccn3)n2)c1` (configuration not stated): the cytotoxicity at 10 µM was -6.94%.

With `CCCN(CC1COc2ccccc2O1)C(=O)CCn1cncn1` (configuration not stated), the cytotoxicity at 10 µM was -0.627%.

Take `CCc1noc(C(C)N2CCN(Cc3nnc(C4CC4)o3)CC2)n1` (configuration not stated): the cytotoxicity at 10 µM was -4.79%.

For `CC(C)c1nc(C(=O)N2CCCC(n3cncn3)C2)c[nH]1` (configuration not stated), the cytotoxicity at 10 µM was -2.48%.

As for `CCOCC(=O)N1CCC2(CC1)COCCN2CCN(C)C`, the cytotoxicity at 10 µM was -0.464%.

With `Cc1ccc2c(c1)C(NC(=O)N(C)C)CC21CCN(C(C)C)CC1` (configuration not stated), the cytotoxicity at 10 µM was -0.493%.

As for `O=C(c1ccncc1F)N1CCc2ncnc(C3CC3)c2CC1`, the cytotoxicity at 10 µM was -78.4%.

For `O=C(Nc1ccccc1)C1CN(Cc2ccsc2)CC12CCOCC2` (configuration not stated), the cytotoxicity at 10 µM is 6.58%.

With `Cc1ccc(CN2CCn3cc(CN(C)Cc4ccco4)nc3C2)o1`, the cytotoxicity at 10 µM is -1.09%.

For the molecule `Cc1nnn2c1COC(CNCc1nccs1)C2` (configuration not stated), the cytotoxicity at 10 µM was determined as 1.71%.

In the case of `O=C1N(CC2CC2)CCC12CCN(c1ncccn1)CC2`, the cytotoxicity at 10 µM was determined as 3.77%.

Regarding `CN(C)C(=O)COC[C@]12COC[C@H]1CN(Cc1ccco1)C2`, the cytotoxicity at 10 µM was -0.522%.

Regarding `CN(C)C(=O)N1CCOCC2(CCN(c3ccccn3)C2)C1` (configuration not stated), the cytotoxicity at 10 µM came to 1.6%.
